Results: ChEMBL document CHEMBL5303300, “EUbOPEN Chemogenomics Library - Multiplex” (2023)
Several values for one entry are separate records, joined by “and”; a condition that tells them apart may be missing. Equal values may be shown once.

How the values were obtained:
[1] = system: Fibroblast; assay: Multiplex assay against human fibroblast; type: toxicity, cell-based; settings: number of replicates 2
Method in brief: (§1)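 Hoechst33342, BioTracker Green Microtubule Cytoskeleton Dye, MitoTracker Red and Annexin V Alexa Fluor 680 were added to live cells at seeding, and imaging on a CQ1 microscope at 37°C and 5% CO2 followed compound addition. Gating by CellPathfinder machine learning separated cells into Hoechst high-intensity objects or normal cells, then normal cells into healthy, pyknosed or fragmented nuclei, then pyknosed cells into mitotic or apoptotic. Per cents of healthy-nucleus cells are reported for the tubulin, mitochondrial-mass and membrane-permeability phenotypes.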

[2] = system: HEK-293T; assay: Multiplex assay against HEK293T; type: toxicity, cell-based; settings: human, number of replicates 2; method in brief: as §1
[3] = 12 h, 1 µM, compound concentration 1 uM
[4] = 12 h, 10 µM, compound concentration 10 uM
[5] = 24 h, 1 µM, compound concentration 1 uM
[6] = 24 h, 10 µM, compound concentration 10 uM
[7] = 48 h, 1 µM, compound concentration 1 uM
[8] = 48 h, 10 µM, compound concentration 10 uM

COc1cc2nc(-c3cc(F)ccc3O)nc(N[C@@H]3CNC[C@H]3C(C)(C)O)c2cc1OC.Cl.Cl
Population Apoptotic (%) [1, 3]: 35% and 34%
Population Healthy Nuclei (%) [1, 3]: 60% and 58%
Population Hoechst High Intensity Objects (%) [1, 3]: 0%
Population Membrane Permeable-Phenotype (%) [1, 3]: 11% and 9%
Population Mitochondria Different-Phenotype (%) [1, 3]: 0% and 2%
Population Mitotic Cells (%) [1, 3]: 65%
Population Normal (%) [1, 3]: 100%
Population Pyknosed Nuclei (%) [1, 3]: 33% and 24%
Population Tubulin-Different-Phenotype (%) [1, 3]: 48% and 46%
Total Cell Count [1, 3]: 178 and 189
Population Apoptotic (%) [1, 4]: 72% and 73%
Population Healthy Nuclei (%) [1, 4]: 8% and 16%
Population Hoechst High Intensity Objects (%) [1, 4]: 0%
Population Mitochondria Different-Phenotype (%) [1, 4]: 26% and 25%
Population Mitotic Cells (%) [1, 4]: 27% and 26%
Population Normal (%) [1, 4]: 99% and 100%
Population Pyknosed Nuclei (%) [1, 4]: 85% and 67%
Population Tubulin-Different-Phenotype (%) [1, 4]: 86% and 67%
Total Cell Count [1, 4]: 170 and 187
Population Apoptotic (%) [1, 5]: 44% and 53%
Population Fragmented Nuclei (%) [1, 5]: 15% and 17%
Population Healthy Nuclei (%) [1, 5]: 63% and 65%
Population Hoechst High Intensity Objects (%) [1, 5]: 0%
Population Membrane Permeable-Phenotype (%) [1, 5]: 4% and 1%
Population Mitochondria Different-Phenotype (%) [1, 5]: 0% and 3%
Population Mitotic Cells (%) [1, 5]: 55% and 46%
Population Normal (%) [1, 5]: 99% and 100%
Population Pyknosed Nuclei (%) [1, 5]: 21% and 17%
Population Tubulin-Different-Phenotype (%) [1, 5]: 26% and 37%
Total Cell Count [1, 5]: 211 and 188
Population Apoptotic (%) [1, 6]: 87% and 93%
Population Healthy Nuclei (%) [1, 6]: 1% and 2%
Population Hoechst High Intensity Objects (%) [1, 6]: 0%
Population Membrane Permeable-Phenotype (%) [1, 6]: 50% and 25%
Population Mitochondria Different-Phenotype (%) [1, 6]: 0% and 25%
Population Mitotic Cells (%) [1, 6]: 12% and 6%
Population Normal (%) [1, 6]: 100%
Population Pyknosed Nuclei (%) [1, 6]: 92% and 80%
Population Tubulin-Different-Phenotype (%) [1, 6]: 50%
Total Cell Count [1, 6]: 168
Population Apoptotic (%) [1, 7]: 59% and 75%
Population Fragmented Nuclei (%) [1, 7]: 13% and 17%
Population Healthy Nuclei (%) [1, 7]: 75% and 70%
Population Hoechst High Intensity Objects (%) [1, 7]: 0%
Population Membrane Permeable-Phenotype (%) [1, 7]: 4% and 1%
Population Mitochondria Different-Phenotype (%) [1, 7]: 1% and 0%
Population Mitotic Cells (%) [1, 7]: 40% and 25%
Population Normal (%) [1, 7]: 100%
Population Pyknosed Nuclei (%) [1, 7]: 10% and 12%
Population Tubulin-Different-Phenotype (%) [1, 7]: 27% and 11%
Total Cell Count [1, 7]: 201 and 191
Population Apoptotic (%) [1, 8]: 94% and 92%
Population Fragmented Nuclei (%) [1, 8]: 18% and 9%
Population Healthy Nuclei (%) [1, 8]: 3% and 4%
Population Hoechst High Intensity Objects (%) [1, 8]: 0%
Population Membrane Permeable-Phenotype (%) [1, 8]: 33% and 42%
Population Mitochondria Different-Phenotype (%) [1, 8]: 0%
Population Mitotic Cells (%) [1, 8]: 5% and 7%
Population Normal (%) [1, 8]: 100% and 99%
Population Pyknosed Nuclei (%) [1, 8]: 77% and 85%
Population Tubulin-Different-Phenotype (%) [1, 8]: 33% and 85%
Total Cell Count [1, 8]: 171 and 162
Population Apoptotic (%) [2, 3]: 40% and 65%
Population Fragmented Nuclei (%) [2, 3]: 4% and 3%
Population Healthy Nuclei (%) [2, 3]: 86% and 83%
Population Hoechst High Intensity Objects (%) [2, 3]: 6% and 5%
Population Membrane Permeable-Phenotype (%) [2, 3]: 4% and 3%
Population Mitochondria Different-Phenotype (%) [2, 3]: 24% and 25%
Population Mitotic Cells (%) [2, 3]: 59% and 34%
Population Normal (%) [2, 3]: 93% and 94%
Population Pyknosed Nuclei (%) [2, 3]: 9% and 13%
Population Tubulin-Different-Phenotype (%) [2, 3]: 78%
Total Cell Count [2, 3]: 681 and 543
Population Apoptotic (%) [2, 4]: 78% and 80%
Population Fragmented Nuclei (%) [2, 4]: 2%
Population Healthy Nuclei (%) [2, 4]: 62% and 61%
Population Hoechst High Intensity Objects (%) [2, 4]: 7% and 8%
Population Membrane Permeable-Phenotype (%) [2, 4]: 4% and 2%
Population Mitochondria Different-Phenotype (%) [2, 4]: 82% and 75%
Population Mitotic Cells (%) [2, 4]: 21% and 19%
Population Normal (%) [2, 4]: 92% and 91%
Population Pyknosed Nuclei (%) [2, 4]: 35%
Population Tubulin-Different-Phenotype (%) [2, 4]: 97%
Total Cell Count [2, 4]: 476 and 483
Population Apoptotic (%) [2, 5]: 47% and 69%
Population Fragmented Nuclei (%) [2, 5]: 6%
Population Healthy Nuclei (%) [2, 5]: 85% and 84%
Population Hoechst High Intensity Objects (%) [2, 5]: 8% and 9%
Population Membrane Permeable-Phenotype (%) [2, 5]: 3%
Population Mitochondria Different-Phenotype (%) [2, 5]: 12% and 17%
Population Mitotic Cells (%) [2, 5]: 52% and 30%
Population Normal (%) [2, 5]: 91% and 90%
